Published values of several laboratories.
Each line is one published result; the experiments were not run side by side.
Target: Macrophage-stimulating protein receptor (MST1R, Homo sapiens, UniProt Q04912)

SMILES	effect on	action	method	tested at	measurement	result
CCN(CC)CCNC(=O)c1c(C)[nH]c(/C=C2\C(=O)Nc3ccc(F)cc32)c1C	cell-free assay			10 µM	inhibition	-1%
Cc1noc([C@H]2C[C@@H](c3ccc(C(F)(F)F)cc3)CN(C(=O)N3CCS(=O)(=O)C3)C2)n1	cell-free assay		competition with immobilised ligand	1 µM	remaining binding	100%
CCN(CC)c1ccc(C2=NNC(=O)CC2C)cc1[N+](=O)[O-] (stereo not shown)	enzyme activity	inhibitor		10 µM	remaining activity	106%
Cc1ccc(C(=O)NCc2ccsc2)cc1C#Cc1cn(C(C)C)c2ncnc(N)c12	enzyme activity	inhibitor		1 µM	activity vs control	80%
CC(C)(O)[C@H]1CC[C@H](Nc2ccc3ncc(-c4cccc(C(F)(F)F)c4)n3n2)CC1	enzyme activity	inhibitor		1 µM	remaining activity	101%
Cn1nc(C(F)(F)F)cc1-c1cnc(N2CCc3cc(S(=O)(=O)Nc4c(F)cc(Cl)cc4F)cc(N4CCCC4=O)c32)nc1	cell-free assay		competition with immobilised ligand	1 µM	remaining binding	100%
C=CC(=O)Nc1cc(Nc2nccc(Nc3cc(Cl)c(F)cc3C(C)(C)O)n2)c(OC)cc1N1CC[C@@H](N(C)C)C1	enzyme activity	inhibitor		1 µM	inhibition	8%
O=C(N1CCS(=O)(=O)CC1)N1C[C@H](c2ccc(OC(F)(F)F)cc2)C[C@H](c2nc(C3CC3)no2)C1	cell-free assay		competition with immobilised ligand	1 µM	remaining binding	100%
CCN(CC)CCNC(=O)c1c(C)[nH]c(/C=C2\C(=O)Nc3ccc(F)cc32)c1C	enzyme activity	inhibitor		0.1 µM	remaining activity	97%
Cc1ccc(Nc2nccc(N(C)c3ccc4c(C)n(C)nc4c3)n2)cc1S(N)(=O)=O	cell-free assay			10 µM	inhibition	-4%
Cc1[nH]c(/C=C2\C(=O)Nc3ccc(F)cc32)c(C)c1C(=O)N[C@H]1CCN(C(=O)N(C)C)C1	enzyme activity	inhibitor		1 µM	remaining activity	96%
CCCOc1ccc(OC)c(F)c1C(=O)c1ccc(C(=O)N[C@@H]2CNC[C@H]2NC(=O)c2ccc3[nH]ncc3c2)cc1	enzyme activity	inhibitor		10 µM	remaining activity	64%
CC1=C(C#N)[C@@H](c2ccc3[nH]nc(C)c3c2)C(C#N)=C(c2ccc(Cl)cc2)N1	cell-free assay		competition with immobilised ligand	1 µM	remaining binding	70.2%
O=C1Nc2ccc(Cl)cc2C1=Cc1cc(Cl)c(O)c(Cl)c1	cell-free assay			0.5 µM	remaining signal	94.8%
CCCCNc1ncc2c(-c3ccc(F)cc3)nn(C[C@H]3CC[C@H](N)CC3)c2n1	target engagement in cells	inhibitor	chemoproteomics	20 mM	inhibition	-12.3%
O=C(Nc1cnn(-c2csc(C(=O)NC3COC3)c2)c1)Nc1c(F)cccc1Cl	enzyme activity	inhibitor		5 µM	remaining activity	100%
CNC(=O)c1cc(Oc2ccc(NC(=O)Nc3ccc(Cl)c(C(F)(F)F)c3)cc2)ccn1	cell-free assay			0.3 µM	inhibition	-10%
N#CCCc1ccc2c(c1)-c1[nH]c3ccc([N+](=O)[O-])cc3c1CC(=O)N2	cell-free assay			0.5 µM	remaining signal	107%
COc1cccc2c(NCc3ccccc3)nc(-n3c(N)nc4ccccc43)nc12	target engagement in cells	inhibitor	chemoproteomics	20 mM	inhibition	-13.2%
CCCCN(CCCC)C(=O)CN1C[C@@H](c2cc(OC)c3c(c2)OCO3)[C@H](C(=O)O)[C@H]1CC(C)(C)CCC	cell-free assay		competition with immobilised ligand	1 µM	remaining binding	100%
Oc1cccc(-c2nc(N3CCOCC3)c3oc4ncccc4c3n2)c1	cell-free assay			0.5 µM	remaining signal	94.3%
O=c1nc(-c2ccccn2)sc2ccccc12	cell-free assay		competition with immobilised ligand	1 µM	remaining binding	100%
Cc1ccc(C(=O)Nc2ccc(CN3CCN(C)CC3)c(C(F)(F)F)c2)cc1C#Cc1cnc2cccnn12	cell-free assay			23.5 nM	remaining signal	100%
O=C1CCc2cc(Nc3cc(OC4CCOCC4)c([N+](=O)[O-])cc3Cl)ccc2N1	cell-free assay		competition with immobilised ligand	1 µM	remaining binding	100%
CC(C)(C)c1nc(-c2cccc(NS(=O)(=O)c3c(F)cccc3F)c2F)c(-c2ccnc(N)n2)s1	enzyme activity	inhibitor	radiometric	1 µM	remaining activity	104%
COc1cc2ncnc(Nc3ccc(Oc4ccccc4)cc3C)c2cc1OC	enzyme activity	inhibitor		1 µM	inhibition	-3%
CNCc1ccccc1-c1csc([C@@H](C)Nc2nc(C)nc3cc(OC)c(OC)cc23)c1	cell-free assay		competition with immobilised ligand	1 µM	remaining binding	100%
CC/C(=N\NC(=O)NCc1cccc(O)c1)c1ccc(O)c(C)c1O	enzyme activity	inhibitor		0.1 µM	inhibition	-1.5%
